ANO1 activ – TMEM16A chloride channel activators or potentiators, primary screen, cell-based, HTS | Anoctamin-1 (Mus musculus), Q8BHY3 | HEK293 TMEM16A/YFP-H148Q/I152L, iodide quench fluorescence; stronger effect = lower value | B-score at 10 µM | 0.3% of 340,000 active | AID 623877, 2012;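 active means fluorescence-ratio B-score plate-corrected deviation score at least 3 library SD below zero, with starting fluorescence score within 5 deviations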;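 further: channel opened by trigger with iodide after compound preincubation; score built on the fluorescence ratio of max minus min over baseline; more negative score means more quench and so TMEM16A activation or potentiation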
MC4R barr agon – MC4R agonists recruiting beta-arrestin, primary screen, cell-based, luminescence, agonist arm of biased-ligand search; Melanocortin receptor 4 (Homo sapiens), P32245; U2OS MC4R beta-arrestin complementation; percent of melanotan II response, DMSO zero; activation, % at 8.9 µM; 0.98% of 360,000 active;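 active means activation above a per-plate cutoff, the mean activation of sample wells on that plate plus 3 SD, cut at about 8% in these data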
Target sequence (P32245 whole entry, looked up): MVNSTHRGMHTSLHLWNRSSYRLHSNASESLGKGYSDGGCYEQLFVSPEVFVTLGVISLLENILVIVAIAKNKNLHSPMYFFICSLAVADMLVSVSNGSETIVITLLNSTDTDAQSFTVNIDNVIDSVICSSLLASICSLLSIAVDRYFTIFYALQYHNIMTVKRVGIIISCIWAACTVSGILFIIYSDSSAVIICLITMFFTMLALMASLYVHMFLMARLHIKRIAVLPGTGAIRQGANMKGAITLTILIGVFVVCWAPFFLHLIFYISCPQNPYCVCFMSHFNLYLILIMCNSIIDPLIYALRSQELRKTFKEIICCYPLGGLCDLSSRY
MC4R antagonist – MC4R antagonists of cAMP signaling, primary screen, cell-based, TR-FRET, antagonist arm of biased-ligand search; Melanocortin receptor 4 (Homo sapiens), P32245; MC4R-expressing cells, MTII-stimulated cAMP, LANCE TR-FRET; inhibition, % at 6.5 µM; 0.48% of 360,000 active;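 active means inhibition above its plate's cutoff, the mean of tested wells on that plate plus 3 SD, cut at about 29% in these data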;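 further: 0% = Melanotan II alone and 100% = Melanotan II plus saturating MCL0020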
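System: U2OS cells stably expressing human melanocortin 4 receptor (MC4R). Reagent: Melanotan II challenge after compound preincubation. Doses: 6.5 µM. Times: 30-min compound, 1-h challenge, 1-h detection, room temperature. Measured by: TR-FRET with Eu-cAMP and labeled anti-cAMP, 671 nm. Replicates: singlicate.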
TMEM16A inh – TMEM16A chloride channel inhibitors, primary screen, cell-based, HTS; Anoctamin-1 (Mus musculus), Q8BHY3; HEK293 TMEM16A/YFP iodide influx fluorescence, ionomycin; normalized B-score (activity score, 25-100; higher = stronger inhibition) at 10 µM; 1.2% of 310,000 active; AID 588511, 2011;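 active means ratio plate-corrected score three or more library SD toward inhibition, starting fluorescence score within five deviations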;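 further: score derived from kinetic fluorescence span divided by baseline fluorescence per well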
CSC inhib – cancer stem cell viability inhibitors, primary screen, luminescence | inhibition, % at 7.5 µM | cancer stem cell-like cells viability | 1.1% of 300,000 active; in the data active means inhibition above about 75%; tested in HMLE shEcad cells
Beta apoptosis – inhibitors of cytokine-induced beta cell apoptosis, primary screen, luminescence; INS-1E cytokine-induced death, ATP luminescence, 48 h; percent of positive-control rescue, neutral wells zero; protection from apoptosis, % (test concentration not listed); 0.8% of 300,000 active;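 active means Every replicate reaches about 75%, or at least half do and their mean reaches it too, limit read from the data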;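 further: 0% = cytokine-treated negative control wells and 100% = positive control rescue; higher means more ATP so stronger rescue from cytokine killing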
The depositor's hits bear a star; i = inactive; u = inconclusive; x = no result shown. Shown are actives, neighbours in structure and some others; about 3.8% of the full set was active somewhere.

SMILES | ANO1 activ | MC4R barr agon | MC4R antagonist | TMEM16A inh | CSC inhib | Beta apoptosis
O=S(=O)([N-]c1nc2ccccc2nc1-[n+]1ccc(-c2ccncc2)cc1)c1ccccc1 | -5.26* | -4.2 | -2.0 | i | -8.2 | 0.2
COc1cc(C(=O)NC(=S)NNC(=O)c2cnccn2)cc(OC)c1OC | i | -2.0 | 7.2 | i | 35.7 | 82.1*
CC(=O)c1ccc(S(=O)(=O)NCc2ccc(C(=O)NCC(c3ccccc3)N(C)C)cc2)cc1 (stereo unspecified) | i | -1.1 | -3.6 | i | -13.3 | -2.8
Cc1ccc(C(=O)CSc2nnc(-c3c[nH]c4ccccc34)o2)cc1 | i | 8.2* | 2.2 | i | -1.9 | -4.2
Cc1cccc(OCc2nnc(SCC(=O)NC3CCCC3)n2C)c1 | i | -1.2 | 6.3 | i | -0.9 | 1.8
COc1cc(/C(O)=C(\C#N)c2nc3ccccc3[nH]2)cc(OC)c1OC | i | 0.5 | 25.9 | i | -10.1 | 2.1
O=C(CCCCCn1c(=S)[nH]c2cc3c(cc2c1=O)OCO3)N1CCN(c2ccccc2)CC1 | i | 1.8 | 17.7 | i | 1.1 | 26.8
Cc1ccc(-c2csc(N3CCC(NS(=O)(=O)c4ccc5c(c4)OCCO5)CC3)n2)cc1 | i | 1.1 | 0.8 | i | -24.2 | 96.8*
Cn1nnnc1Sc1ncnc2scc(-c3ccc([N+](=O)[O-])cc3)c12 | i | -1.1 | -14.4 | x | 73.1 | -7.0
CCOc1cc2c(cc1OCC)CN(C(=O)c1cccc(S(=O)(=O)N3CCCC3)c1)CC2 | i | -4.4 | 5.9 | x | -7.9 | 9.5
COc1ccc(C=CC(=O)c2ccc([N+](=O)[O-])cc2)cc1 | i | 1.6 | -3.8 | x | x | x
O=C(Nc1cccc([N+](=O)[O-])c1)C1C2CC/C=C\CCC21 (stereo unspecified) | i | 8.9* | 7.2 | i | 5.7 | 0.0
Cc1ccc(Cc2c(-c3ccc(F)cc3)nc3ccc(Cl)cn23)cc1 | x | 2.1 | -10.0 | x | x | x
CC(=O)c1c(C)[nH]c(C(=O)OCC(=O)c2ccc(C)s2)c1C | i | 2.8 | -8.1 | x | 4.7 | -2.6
Clc1ccc(CSc2ccc(-c3ccccn3)nn2)cc1 | i | 6.2 | 17.6 | i | 127.3* | 84.1*
CC(=O)N1CCN(C(=O)c2cc(S(=O)(=O)Nc3ccc(S(C)(=O)=O)cc3)ccc2Cl)CC1 | i | -0.7 | -1.3 | i | x | -0.2
C=CS(=O)(=O)N(Cc1ccccc1Br)[C@H](CO)Cc1ccccc1 | i | 3.0 | 0.4 | x | x | x
O=C(CCl)N(c1ccc(Cl)cc1)c1c[nH]c2ccccc12 | i | -0.9 | 20.2 | i | 88.3* | -5.1
O=C(N/N=C/c1ccccc1O)c1cccc(C(F)(F)F)c1 | i | -0.6 | 6.5 | i | 77.8* | u
CN(C)CCCNS(=O)(=O)c1ccc(N2CCC(c3ccc(Cl)cc3)=N2)cc1 | x | x | x | i | 112.3* | 11.9
COc1cc(/C(C)=N/N2CCN(c3ccccc3OC)CC2)ccc1O | i | -0.2 | 3.8 | i | -9.3 | -3.3
Cc1nn(C(=O)CNS(=O)(=O)c2ccccc2)c(C)c1Sc1ccc(Cl)cc1 | i | 8.9* | 8.5 | i | x | -10.1
O=S(=O)(Nc1ccc(-c2csc(-c3ccccc3)n2)cc1)c1ccc(F)cc1 | i | 3.9 | 5.2 | i | x | 16.8
COc1ccc(C(=O)NC(=S)NNC(=O)c2cnccn2)cc1 | i | -1.1 | -4.9 | i | 88.2* | 76.8*
COC(=O)Nc1nc2ccc(-c3n[nH]c(=O)c4ccccc34)cc2[nH]1 | i | 0.3 | -19.5 | i | 103.9* | -4.1
SMILES | ANO1 activ | MC4R barr agon | MC4R antagonist | TMEM16A inh | CSC inhib | Beta apoptosis
O=C(Nc1ccc(Oc2c(F)c(F)c(F)c(F)c2F)cc1)OC1CCN2Cc3ccccc3N=C12 (stereo unspecified) | i | 9.3* | 27.5 | i | 103.5* | 71.0
O=c1ccc(-c2ccc(S(=O)(=O)N3CCN(c4ccccc4)CC3)o2)n[nH]1 | i | -1.1 | 3.9 | i | -19.0 | -2.1
O=c1c2ccccc2nnn1-c1ccccc1[N+](=O)[O-] | x | -2.7 | 0.4 | x | x | x
O=C(N/N=C/c1ccc[nH]1)c1sc2ccccc2c1Cl | i | -2.4 | 1.8 | i | 92.7* | 28.5
Cc1cc(N)ncc1[N+](=O)[O-] | i | -2.2 | 1.4 | x | x | x
C[C@@H](C[C@@H](O)[C@H](O)C(C)(C)O)[C@@H]1CC[C@]2(C)C3=CC[C@H]4C(C)(C)C(=O)CC[C@]4(C)[C@H]3CC[C@@]12C | i | 9.4* | 3.9 | i | -5.8 | x
O=S(=O)(/N=C(/Nc1ccccc1F)c1ccccc1)c1ccccc1 | i | -0.8 | 2.9 | i | -6.9 | 1.9
O=C(COC(=O)Cc1n[nH]c(=O)c2ccccc12)Nc1c(Br)cc([N+](=O)[O-])cc1Br | i | -1.1 | -3.2 | x | x | x
O=C1c2ccccc2/C(=C\c2ccc3[nH]ccc3c2)N1c1ccccc1 | i | -1.7 | -0.2 | x | x | -4.8
CCOC(=O)[C@@H]1[C@H]2COc3ccccc3[C@@H]2N2C(=O)N(c3cccc(F)c3)C(=O)[C@@]12C | i | -0.5 | 10.8 | x | -11.8 | -3.9
Cc1ccc(C)c(NS(=O)(=O)c2ccc3oc(=O)ccc3c2)c1 | i | -0.6 | 7.3 | i | -39.6 | -1.3
COc1ccc(-[n+]2c(C)cc(/C=C3\Sc4ccccc4N3C)cc2C)cc1 | i | -2.2 | -32.1 | i | 55.8 | 115.8*
Cc1ccc([C@@H]2CC(=O)[C@@H]3CN(S(=O)(=O)c4ccc(C)cc4)[C@H](c4ccc(Cl)cc4)C[C@@H]3N2S(=O)(=O)c2ccc(C)cc2)cc1 | x | 0.9 | 6.6 | x | x | x
COc1ccc(Br)cc1CN1CCN(Cc2c[nH]c3ccccc23)CC1 | i | -0.7 | 1.4 | i | 14.3 | 78.7*
Cc1ccc(NC(=O)c2ccc3c(c2)C(=O)N(c2ccccc2C)C3=O)nc1 | i | 2.5 | 1.4 | x | 13.5 | 6.9
Cc1sc(-n2c(C)cc(/C=C3\SC(=S)NC3=O)c2C)c(C#N)c1C | i | -3.5 | -13.3 | i | 78.8* | -5.7
CC(=O)Nc1cccc(Oc2nc(NCCN(C)C)nc3ccsc23)c1 | x | -0.9 | 7.1 | x | x | x
O=C(Nc1ccc(S(=O)(=O)N2CCCCC2)cc1)c1ccc(CN2CCOCC2)cc1 | i | 1.0 | 2.3 | 100* | 17.4 | 17.5

Screening data as filed in PubChem BioAssay.
